Blank lines part the entries; values can stand above or below the compound they belong to.
Experiments:
[1] = biological target: Poly [ADP-ribose] polymerase 1 (Homo sapiens, UniProt P09874)
A549 [2] = test: In vitro cytotoxicity of compound at 0.4 uM in combination with topotecan against human lung carcinoma A549 cells; format: functional, cell-based
In short: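 A549 cells seeded 16–24 h ahead, then exposed to topotecan plus 0.4 μM PARP-1 inhibitor for 3 or 5 days. Cell number read by MTT (540 nm) or SRB (515 nm). Cytotoxicity expressed as % OD relative to mock-treated culture; topotecan IC50 reported in presence of inhibitor.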

A549 [3] = test: In vitro cytotoxicity against human lung carcinoma A549 cells; format: functional, cell-based
In short: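 A549 cells seeded 16–24 h before treatment, then exposed to compound alone for 3 or 5 days. Relative cell number read by MTT (0.2 μg/μL, 4 h, DMSO-solubilized, 540 nm) or SRB (10% TCA fix 1 h at 4 °C, 0.4% SRB 30 min, Tris-solubilized, 515 nm). Cytotoxicity taken as % OD of treated versus mock-treated culture; IC50 reported.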

A549 [4] = test: Ratio of cytotoxicity of topotecan to cytotoxicity of compound at 0.4 uM in combination with topotecan; format: functional, Homo sapiens

Sequence of Poly [ADP-ribose] polymerase 1 (P09874 whole entry): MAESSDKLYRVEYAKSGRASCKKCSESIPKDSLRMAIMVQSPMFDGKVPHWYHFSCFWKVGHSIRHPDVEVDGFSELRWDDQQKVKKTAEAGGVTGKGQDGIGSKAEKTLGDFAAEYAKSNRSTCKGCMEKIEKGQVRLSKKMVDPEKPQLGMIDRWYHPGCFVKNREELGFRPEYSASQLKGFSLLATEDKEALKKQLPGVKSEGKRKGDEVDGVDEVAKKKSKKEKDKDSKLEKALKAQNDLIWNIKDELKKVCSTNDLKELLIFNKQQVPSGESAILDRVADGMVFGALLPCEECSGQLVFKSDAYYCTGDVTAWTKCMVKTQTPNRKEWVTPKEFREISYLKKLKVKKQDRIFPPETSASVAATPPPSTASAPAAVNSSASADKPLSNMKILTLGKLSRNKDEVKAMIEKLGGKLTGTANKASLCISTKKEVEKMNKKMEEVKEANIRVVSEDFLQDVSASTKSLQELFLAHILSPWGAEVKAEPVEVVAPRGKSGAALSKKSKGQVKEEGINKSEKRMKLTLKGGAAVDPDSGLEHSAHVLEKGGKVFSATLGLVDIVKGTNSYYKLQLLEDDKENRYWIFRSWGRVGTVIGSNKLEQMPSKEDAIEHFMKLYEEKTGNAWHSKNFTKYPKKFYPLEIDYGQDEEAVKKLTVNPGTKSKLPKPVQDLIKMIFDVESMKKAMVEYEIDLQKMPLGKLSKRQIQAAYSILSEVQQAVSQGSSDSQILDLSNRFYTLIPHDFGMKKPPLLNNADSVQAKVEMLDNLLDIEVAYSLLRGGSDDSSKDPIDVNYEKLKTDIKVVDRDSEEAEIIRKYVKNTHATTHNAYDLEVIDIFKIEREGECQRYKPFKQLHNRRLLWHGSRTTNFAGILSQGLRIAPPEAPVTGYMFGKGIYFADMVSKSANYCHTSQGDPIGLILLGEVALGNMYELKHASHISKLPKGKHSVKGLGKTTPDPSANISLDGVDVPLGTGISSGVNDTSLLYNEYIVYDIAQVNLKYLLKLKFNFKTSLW

Ki [1]: 52 nM
SMILES: Cc1nc2c(O)cccc2c(=O)[nH]1

Ki [1]: 70 nM
SMILES: Cc1cccc2c1CCNC2=O

SMILES: N=C(NO)C1c2cccc3c2N(CCNC3=O)C1c1ccc(F)cc1 (stereo not given)
Ki [1]: 87 nM

SMILES: Cc1c(-c2ccc(F)cc2)n2c3c(cccc13)C(=O)NCC2
IC50 (A549 [2]): 21.8 nM
IC50 (A549 [3]): 6000 nM
PF50 (A549 [4]): 1.1

SMILES: O=Cc1cn2c3c(cccc13)C(=O)NCC2
Ki [1]: 176 nM

SMILES: CN(C)Cc1cccc(-c2cc3cccc4c3n2CCNC4=O)c1
IC50 (A549 [2]): 15 nM
IC50 (A549 [3]): 11000 nM
PF50 (A549 [4]): 1.6

SMILES: O=C1NCCn2c(-c3ccc(Cn4cccc4)cc3)cc3cccc1c32
Ki [1]: 6.8 nM

SMILES: O=C1NCCn2cc(/C=N/O)c3cccc1c32
IC50 (A549 [2]): 18.5 nM
IC50 (A549 [3]): 8000 nM
PF50 (A549 [4]): 1.3

Ki [1]: 57 nM
SMILES: NN/N=C/c1c(-c2ccc(F)cc2)n2c3c(cccc13)C(=O)NCC2

Ki [1]: 6.4 nM
SMILES: CN(C)Cc1ccc(-c2cc3cccc4c3n2CCNC4=O)cc1
IC50 (A549 [2]): 12.6 nM
IC50 (A549 [3]): 7000 nM
PF50 (A549 [4]): 1.9

SMILES: O=C1NCCn2c(-c3ccc(F)cc3)cc3cccc1c32
IC50 (A549 [2]): 13.3 nM
IC50 (A549 [3]): 8000 nM
PF50 (A549 [4]): 1.8

Ki [1]: 6.9 nM
SMILES: CNCc1cccc(-c2cc3cccc4c3n2CCNC4=O)c1

SMILES: O=C1NCCn2c(-c3ccc(F)cc3)c(/C=N/O)c3cccc1c32
IC50 (A549 [2]): 20 nM
IC50 (A549 [3]): < 800 nM
PF50 (A549 [4]): 1.2

SMILES: O=C1NCCn2c(-c3ccc(Cl)cc3)cc3cccc1c32
IC50 (A549 [2]): 13.3 nM
IC50 (A549 [3]): 3000 nM
PF50 (A549 [4]): 1.8

SMILES: O=C1NCCn2c(-c3cccc(Cn4cccc4)c3)cc3cccc1c32
Ki [1]: 12.5 nM
